Source: PubChem BioAssay (Broad Institute)
Shown are actives, neighbours in structure and some others; about 2% of the full set was active somewhere.
PglD DTNB: blocks C. jejuni PglD acetyltransferase activity; AID 602405; 0.098% of 360,000 active; purified PglD enzyme, DTNB colorimetric CoA detection; inhibition, % at 12.5 µM; in the data active means inhibition above about 16%, passing the limit was not always enough
Xi reactivation: activators of X-chromosome reactivation in mouse fibroblasts. AID 743238. 0.055% of 360,000 active. activation, % at 7.58 µM. XiGFP mouse fibroblasts, % GFP-positive cells imaging, 3 d; cells co-treated with 5-aza-dC sensitizer; scaled so ellipticine positive control = 100%;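 active means mean normalized replicate activation at least 10% and every replicate at or above 10%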;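 further: 0% = median of on-plate neutral control wells and 100% = ellipticine 6 µM median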
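System: XiGFP fibroblasts, SV40-immortalized. Medium: DMEM plus 5-aza-dC sensitizer. Doses: single point. Timing: 3 d treatment, 15 min room-temperature fixation. Control set: ellipticine 6 µM.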
Ecoli rRNA inh: inhibits bacterial ribosomal RNA function over humanized ribosomes. AID 720706. GFP signal change (wild-type ribosome), % (concentration not given with the values). E. coli WT GFP vs humanized-ribosome RFP mutants, fluorescence, 24 h; active compounds read low; DMSO median 0, no signal -100. 1.6% of 350,000 active;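 active means significant combined selectivity score with lowered wild-type GFP, culture density cut under 30%, mutant RFP and density less affected; inactive means any of these conditions unmet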
RAD54 inh: blocks human RAD54 Holliday junction branch migration; 0.14% of 360,000 active; inhibition, % at 10.4 µM; Q92698; AID 602329; FAM/BHQ fluorescence;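 active means mean normalized replicate activity at least 40 and at least half of replicates scoring 40 or more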;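 further: 0% = median of neutral control wells and 100% = median of positive control wells; inhibitors cause a drop in the FAM fluorescence signal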
Target sequence (Q92698 whole entry, looked up): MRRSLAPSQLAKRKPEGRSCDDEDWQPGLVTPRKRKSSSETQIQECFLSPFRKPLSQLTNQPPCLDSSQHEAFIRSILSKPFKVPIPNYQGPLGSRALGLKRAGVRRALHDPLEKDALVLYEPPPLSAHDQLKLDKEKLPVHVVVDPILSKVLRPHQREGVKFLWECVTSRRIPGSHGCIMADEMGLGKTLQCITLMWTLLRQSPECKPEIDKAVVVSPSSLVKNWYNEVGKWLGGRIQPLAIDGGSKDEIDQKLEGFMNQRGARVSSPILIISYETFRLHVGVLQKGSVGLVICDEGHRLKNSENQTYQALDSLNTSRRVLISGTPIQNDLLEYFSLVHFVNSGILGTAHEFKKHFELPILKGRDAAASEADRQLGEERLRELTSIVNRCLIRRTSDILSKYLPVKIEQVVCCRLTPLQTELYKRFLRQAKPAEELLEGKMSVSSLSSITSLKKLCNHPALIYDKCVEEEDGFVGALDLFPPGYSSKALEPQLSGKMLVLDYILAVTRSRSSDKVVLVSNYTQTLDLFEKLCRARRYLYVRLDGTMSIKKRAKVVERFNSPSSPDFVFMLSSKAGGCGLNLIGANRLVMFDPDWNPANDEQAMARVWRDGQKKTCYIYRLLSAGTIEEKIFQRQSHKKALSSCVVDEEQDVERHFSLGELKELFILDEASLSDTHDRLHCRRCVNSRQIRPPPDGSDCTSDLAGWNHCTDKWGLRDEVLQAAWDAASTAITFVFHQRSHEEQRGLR
RAD52 anneal inh: inhibitors of human RAD52 DNA annealing; P43351; AID 651710; inhibition, % at 18.7 µM; recombinant RAD52 DNA annealing, FRET fluorescence; 0.46% of 360,000 active;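 active means every replicate showing at least 50% inhibition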
E-sel inducer: induces E-selectin expression in human endothelial cells. 0.37% of 260,000 active. AID 686992. P16581. HUVEC E-selectin immunofluorescence imaging; normalized: neutral wells 0, TNF-alpha wells 100. activation, % at 7.58 µM;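 active means mean E-selectin-positive cell signal at least 10% of the positive control, reached in at least 60% of replicates, without over 20% cell loss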
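assay system = HUVEC, human umbilical vein endothelial cells | input = 3,000 HUVEC seeded per well | medium = EGM-2 growth medium on 0.1% gelatin-coated wells | dosing = one compound dose added by pin transfer | signal = immunofluorescence imaging | read-out basis = % PE-positive cells | control set = TNF-alpha, DMSO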
Starred values were filed as active, the others as inactive; ? = inconclusive; nt = no result given.

SMILES	PglD DTNB	Xi reactivation	Ecoli rRNA inh	RAD54 inh	RAD52 anneal inh	E-sel inducer
COc1ccc(C(=O)C(/C=N/O)=N/Nc2ccc(F)cc2)cc1	nt	0	-26*	nt	-16	1
COc1ccccc1C(=O)NC(=S)N1CCCc2ccccc21	-4	nt	-6	-7	-10	nt
Cc1onc(-c2c(F)cccc2Cl)c1C(=O)Nc1ccccc1N1CCOCC1	1	0	-28*	1	1	0
COc1ccc(S(=O)(=O)Nc2ccc3c(c2)CC(=O)N([C@H](C)CO)C[C@H](C)[C@H](CN(C)Cc2ccc4c(c2)OCO4)O3)cc1	5	-1	-2	4	10	0
C[C@H]1CN([C@@H](C)CO)C(=O)c2cc(NS(C)(=O)=O)ccc2O[C@@H]1CN(C)C(=O)Nc1ccc2c(c1)OCO2	4	0	4	0	22	0
O=c1c2ccccc2nnn1Cc1ccco1	nt	0	nt	nt	-28	0
CCCOc1ccc(/C(O)=C2/C(=O)C(=O)N(CCCn3ccnc3)C2c2ccco2)cc1 (stereo unspecified)	-5	nt	nt	7	nt	nt
C[C@@H]1CCCCO[C@H](CN(C)C(=O)c2ccccc2)[C@H](C)CN([C@@H](C)CO)C(=O)c2cc(NC(=O)CCC(F)(F)F)ccc2O1	3	0	-1	0	24	0
COc1ccc(S(=O)(=O)N(C)C[C@H]2Oc3ccc(NC(=O)Nc4ccc5c(c4)OCO5)cc3CC(=O)N([C@@H](C)CO)C[C@H]2C)cc1	4	0	-1	11	6	79*
CCc1c(-c2ccccc2)ncn1Cc1cccc(-c2ccccc2)c1	nt	0	-29	nt	-14	0
CC(C)c1ccc(OCC(=O)NCc2ccccc2)cc1	0	0	-22*	4	-8	0
Cc1ccc(NC(=O)c2cnn(-c3ccccc3)c2C)cc1C	-3	0	1	0	-22	nt
O=S(=O)(Nc1ccc(Cl)cn1)c1ccc(Cl)cc1	nt	0	6	nt	-7	0
CC=Cc1ccc2n(c1=O)C[C@@H]1[C@@H](CO)[C@H](C(=O)NCc3ccccn3)[C@H]2N1CCC (mixture of isomers)	3	0	3	-3	96*	-2
CC(C)NC(=O)Nc1ccc2c(c1)C(=O)N(C)C[C@H](C)[C@@H](CN(C)C)O2	nt	0	0	nt	nt	nt
C[C@H](CO)N1C[C@H](C)[C@@H](CN(C)C)Oc2ccc(NC(=O)Nc3ccc4c(c3)OCO4)cc2CC1=O	5	0	4	-4	-3	3
C[C@@H]1CN([C@H](C)CO)C(=O)c2cccc(NC(=O)Nc3ccccc3)c2O[C@@H]1CN(C)S(=O)(=O)c1ccccc1	6	0	2	-2	4	255*
CCNC(=O)[C@@H]1[C@@H](CO)[C@@H]2Cn3c(ccc(-c4ccc(OC)cc4)c3=O)[C@@H]2N1Cc1nccs1	2	0	4	-7	-24	0
CCCC#Cc1ccc([C@@H]2[C@@H](CO)N3C(=O)CN(C(=O)Nc4cccc(F)c4)C[C@@H]23)cc1	nt	0	-37	nt	7	0
CC1Cc2ccccc2N1C(=O)COC(=O)c1cc(Br)ccc1O (stereo unspecified)	nt	0	10	nt	-10	5
OCCNC(=S)Nc1cc(Cl)cc(Cl)c1	nt	0	-22*	nt	0	nt
N#Cc1ccc(-c2csc(NC3=NCCCCC3)n2)cc1	nt	0	4	nt	-11	44*
O=C(Nc1ccccc1F)Nc1cc(S(=O)(=O)N2CCOCC2)ccc1N1CCCC1	nt	0	-19*	nt	-25	2
CC(=O)Nc1ccc(S(=O)(=O)N2CCN(CC3CC4C=CC3C4)CC2)cc1 (stereo unspecified)	nt	0	-22*	nt	-16	1
CC(=O)Nc1sc(N/N=C/c2ccc(N(C)C)cc2)nc1-c1ccc(C)cc1	-5	?	-33*	8	-24	0
SMILES	PglD DTNB	Xi reactivation	Ecoli rRNA inh	RAD54 inh	RAD52 anneal inh	E-sel inducer
CC(=O)c1ccc2noc(-c3ccc(Cl)cc3)c2c1	nt	0	7	nt	-12	nt
Fc1cccc(CN2[C@@H]3CNC[C@H]2C3c2ccc(-c3ccccc3)cc2)c1 (stereo partly specified)	nt	0	-2	nt	31	0
CC(C)NC(=O)Nc1ccc2c(c1)CC(=O)N([C@@H](C)CO)C[C@H](C)[C@@H](CN(C)Cc1ccc(Cl)c(Cl)c1)O2	-1	0	-10	-12	-6	-26
O=C(NNC(=O)c1cc2cc(OC(F)(F)F)ccc2[nH]1)c1cccc(C(F)(F)F)c1	nt	0	-21*	nt	-2	0
COc1ccc(NC(=O)c2ccc(-c3ccc([N+](=O)[O-])cc3)o2)cc1OC	4	0	-42*	5	-12	nt
COc1ccccc1CNc1cncnc1	4	0	-23*	1	0	0
CC(C)NC(=O)N[C@H]1CC[C@@H](CC(=O)NC2Cc3ccccc3C2)O[C@@H]1CO	3	1	3	3	1	0
C[C@@H]1CN([C@H](C)CO)C(=O)CCCn2cc(nn2)CO[C@@H]1CN(C)S(=O)(=O)c1cccc(F)c1	-1	0	-3	-1	4	0
CSc1ccccc1OCc1cc(C(=O)N[C@H]2CCCCNC2=O)no1	-2	0	-19*	2	-19	nt
CC(C)NC(=O)N1CC[C@@H]2[C@H]1c1cc(C#Cc3ccccc3)ccc1N(C)[C@@H]2CO	-13	0	-9	-12	nt	0
Cc1cc(C(=O)N/N=C/c2cccc(OC(=O)c3cccc(Br)c3)c2)n[nH]1	0	0	6	-4	7	1
CC(=O)c1ccc(-n2c(C)ccc2-c2ccccc2)cc1	-2	nt	nt	3	nt	nt
CN1CCN(CC#CCn2c3ccccc3c3ccccc32)CC1	0	nt	-34*	18	22	nt
Cc1cccc(-c2n[nH]c(=S)n2/N=C/c2cccs2)c1	2	0	-22*	3	-4	0
CN1C(=O)c2cc(NC(=O)c3ccc(C(F)(F)F)cc3)ccc2OC[C@H]2O[C@@H](CC(=O)O)CC[C@H]21	0	0	-3	7	-5	0
